Results: ChEMBL document CHEMBL1127406 (J Med Chem, 1994)

Key:
Mu-type opioid receptor = Mu-type opioid receptor (Cavia porcellus, UniProt P97266); test: Binding affinity at mu opioid receptor in guinea pig brain by [3H]DAMGO displacement.
Summary of the method: (§1)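 Adult male guinea pig whole-brain membranes in 50 mM Tris-HCl pH 7.4, preincubated 25 °C 30 min to strip endogenous peptides. Buffer contains BSA and peptidase inhibitors. Tritiated ligand at 0.75 nM (delta), 1.0 nM (mu) or 1.5 nM (kappa). Ten concentrations over 800-fold range, in duplicate. Nonspecific binding with 10 µM naltrexone. Incubated 25 °C 3 h, filtered, counted; nonlinear least-squares fit.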

[1] = target: Kappa-type opioid receptor (Cavia porcellus, UniProt P41144); test: Binding affinity at kappa opioid receptor in guinea pig brain by [3H]U-69593 displacement.
Summary of the method: as §1, with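 “inhibitors.” for “inhibitors. Tritiated ligand at 0.75 nM (delta), 1.0 nM (mu) or 1.5 nM (kappa).”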

Cavia porcellus = species on record: Cavia porcellus; test: Inhibition of electrically induced smooth muscle contraction in guinea pig ileum.; type: functional
Summary of the method: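 Longitudinal muscle-myenteric plexus strips from ileum of male Hartley guinea pigs (250-500 g), held in 37 °C oxygenated Krebs buffer, 1 g tension. Transmural stimulation at 0.1 Hz, 0.4-ms supramaximal pulses; no peptidase inhibitors. Cumulative agonist doses, 3 min each; % inhibition of contraction height. μ-selectivity checked with 1000 nM CTAP. IC50 from Hill-equation fit, mean of two to four tissues.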

Kappa-type opioid receptor, sequence (P41144 whole entry): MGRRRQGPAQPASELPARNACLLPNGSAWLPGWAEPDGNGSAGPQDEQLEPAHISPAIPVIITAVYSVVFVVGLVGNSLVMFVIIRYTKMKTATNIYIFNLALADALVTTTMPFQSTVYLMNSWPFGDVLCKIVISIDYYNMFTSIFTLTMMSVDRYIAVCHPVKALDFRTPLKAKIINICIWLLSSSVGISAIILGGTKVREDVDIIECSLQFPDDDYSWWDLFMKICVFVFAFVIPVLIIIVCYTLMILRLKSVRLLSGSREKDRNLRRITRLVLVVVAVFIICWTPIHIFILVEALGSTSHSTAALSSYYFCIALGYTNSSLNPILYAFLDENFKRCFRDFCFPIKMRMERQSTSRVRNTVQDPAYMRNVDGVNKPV
Mu-type opioid receptor, sequence (P97266 whole entry): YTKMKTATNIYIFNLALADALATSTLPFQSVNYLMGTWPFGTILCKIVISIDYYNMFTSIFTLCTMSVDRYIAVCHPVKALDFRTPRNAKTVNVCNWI

Row | Compound | IC50 (Mu-type opioid receptor) | IC50 [1] | IC50 (Cavia porcellus)
1 | CC[C@H](C)[C@@H]1NC(=O)[C@H](CCCN=C(N)N)NC(=O)[C@H](CCCN=C(N)N)NC(=O)[C@H](NC(=O)[C@H](Cc2ccccc2)NC(=O)CNC(=O)CNC(=O)[C@@H](N)Cc2ccc(O)cc2)C(C)(C)SSC(C)(C)[C@@H](C(N)=O)NC(=O)[C@@H]2CCCN2C(=O)[C@H](CCCN=C(N)N)NC1=O | 224 nM | 26.1 nM | 
2 | CC[C@H](C)[C@@H]1NC(=O)[C@H](CCCN=C(N)N)NC(=O)[C@H](CCCN=C(N)N)NC(=O)[C@@H](NC(=O)[C@H](Cc2ccccc2)NC(=O)CNC(=O)CNC(=O)[C@@H](N)Cc2ccc(O)cc2)CSSC(C)(C)[C@H](C(N)=O)NC(=O)[C@@H]2CCCN2C(=O)[C@H](CCCN=C(N)N)NC1=O | 17 nM | 1 nM | 
3 | CC[C@H](C)[C@@H]1NC(=O)[C@H](CCCN=C(N)N)NC(=O)[C@H](CCCN=C(N)N)NC(=O)[C@H](NC(=O)[C@H](Cc2ccccc2)NC(=O)CNC(=O)CNC(=O)[C@@H](N)Cc2ccc(O)cc2)C(C)(C)SSC[C@@H](C(N)=O)NC(=O)[C@@H]2CCCN2C(=O)[C@H](CCCN=C(N)N)NC1=O | 87.1 nM | 87.1 nM | 
4 | CC[C@H](C)[C@@H]1NC(=O)[C@H](CCCN=C(N)N)NC(=O)[C@H](CCCN=C(N)N)NC(=O)[C@H](NC(=O)[C@H](Cc2ccccc2)NC(=O)CNC(=O)CNC(=O)[C@@H](N)Cc2ccc(O)cc2)C(C)(C)SSC(C)(C)[C@H](C(N)=O)NC(=O)[C@@H]2CCCN2C(=O)[C@H](CCCN=C(N)N)NC1=O | 563 nM | 70.5 nM | 
5 | CC[C@H](C)[C@H](NC(=O)[C@H](CCCN=C(N)N)NC(=O)[C@H](CCCN=C(N)N)NC(=O)[C@@H](CC(C)C)NC(=O)[C@H](Cc1ccccc1)NC(=O)CNC(=O)CNC(=O)[C@@H](N)Cc1ccc(O)cc1)C(=O)N[C@@H](CCCN=C(N)N)C(=O)N1CCC[C@H]1C(=O)N[C@@H](CCCCN)C(N)=O |  |  | 94 nM
6 | CC[C@H](C)[C@@H]1NC(=O)[C@H](CCCN=C(N)N)NC(=O)[C@H](CCCN=C(N)N)NC(=O)[C@H](NC(=O)[C@H](Cc2ccccc2)NC(=O)CNC(=O)CNC(=O)[C@@H](N)Cc2ccc(O)cc2)C(C)(C)SSC[C@H](C(N)=O)NC(=O)[C@@H]2CCCN2C(=O)[C@H](CCCN=C(N)N)NC1=O | 51.1 nM | 18 nM | 
7 | CC[C@H](C)[C@@H]1NC(=O)[C@H](CCCN=C(N)N)NC(=O)[C@H](CCCN=C(N)N)NC(=O)[C@H](NC(=O)[C@H](Cc2ccccc2)NC(=O)CNC(=O)CNC(=O)[C@@H](N)Cc2ccc(O)cc2)CSSC(C)(C)[C@H](C(N)=O)NC(=O)[C@@H]2CCCN2C(=O)[C@H](CCCN=C(N)N)NC1=O | 108 nM | 100 nM | 
8 | CC[C@H](C)[C@H](NC(=O)[C@H](CCCN=C(N)N)NC(=O)[C@H](CCCN=C(N)N)NC(=O)[C@H](CC(C)C)NC(=O)[C@H](Cc1ccccc1)NC(=O)CNC(=O)CNC(=O)[C@@H](N)Cc1ccc(O)cc1)C(=O)N[C@@H](CCCN=C(N)N)C(=O)N1CCC[C@H]1C(=O)NC(CCCCN)C(N)=O (stereo in doubt) | 9.9 nM |  | 1.07 nM
9 | CC[C@H](C)[C@H](NC(=O)[C@H](CCCN=C(N)N)NC(=O)[C@H](CCCN=C(N)N)NC(=O)C(CC(C)C)NC(=O)[C@H](Cc1ccccc1)NC(=O)CNC(=O)CNC(=O)[C@@H](N)Cc1ccc(O)cc1)C(=O)N[C@@H](CCCN=C(N)N)C(=O)N1CCC[C@H]1C(=O)N[C@H](CCCCN)C(N)=O (stereo in doubt) | 5.2 nM |  | 0.3 nM
